Results reported in ChEMBL document CHEMBL1781932 (J Med Chem, 2011).
In brackets after ≈: the same amount, converted by molar mass.

Tests used:
Format in all cases: functional
[1] = tested on: Pseudomonas aeruginosa; assay: Antimicrobial activity against tetracycline-susceptible Pseudomonas aeruginosa isolate 111 by CLSI dilution method
Procedure, shortened: (§1)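 Broth microdilution per CLSI in fresh cation-adjusted Mueller Hinton broth, kept at 4 °C before testing, with defibrinated horse blood added as appropriate. Strains were from ATCC. MIC in µg/mL. Runs were accepted when comparator antibiotics against ATCC quality-control strains fell within recommended ranges.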

[2] = tested on: Streptococcus pneumoniae; assay: Antimicrobial activity against tetracycline-susceptible Streptococcus pneumoniae isolate 106 by CLSI dilution method; procedure, shortened: as §1
[3] = tested on: Enterococcus faecalis; assay: Antimicrobial activity against tetracycline-susceptible Enterococcus faecalis isolate 103 by CLSI dilution method; procedure, shortened: as §1
[4] = tested on: Acinetobacter baumannii; assay: Antimicrobial activity against tetracycline-susceptible Acinetobacter baumannii isolate 110 by CLSI dilution method; procedure, shortened: as §1
[5] = tested on: Staphylococcus aureus; assay: Antimicrobial activity against tetracycline-resistant Staphylococcus aureus isolate 158 harboring tetK gene by CLSI dilution method
[6] = tested on: Staphylococcus aureus; assay: Antimicrobial activity against methicillin-, tetracycline-resistant Staphylococcus aureus isolate 161 harboring tetM gene by CLSI dilution method
[7] = tested on: Escherichia coli; assay: Antimicrobial activity against tetracycline-resistant Escherichia coli isolate 155 harboring tetA gene by CLSI dilution method
[8] = tested on: Klebsiella pneumoniae; assay: Antimicrobial activity against tetracycline-susceptible Klebsiella pneumoniae isolate 109 by CLSI dilution method; procedure, shortened: as §1
[9] = tested on: Escherichia coli; assay: Antimicrobial activity against tetracycline-susceptible Escherichia coli isolate 107 by CLSI dilution method; procedure, shortened: as §1
[10] = tested on: Klebsiella pneumoniae; assay: Antimicrobial activity against tetracycline-resistant Klebsiella pneumoniae isolate 153 harboring tetA gene by CLSI dilution method
[11] = tested on: Streptococcus pneumoniae; assay: Antimicrobial activity against tetracycline-resistant Streptococcus pneumoniae isolate 160 harboring tetM gene by CLSI dilution method
[12] = tested on: Staphylococcus aureus; assay: Antimicrobial activity against tetracycline-susceptible Staphylococcus aureus isolate 101 by CLSI dilution method
[13] = tested on: Enterobacter cloacae; assay: Antimicrobial activity against tetracycline-susceptible Enterobacter cloacae isolate 108 by CLSI dilution method; procedure, shortened: as §1
[14] = tested on: Enterococcus faecalis; assay: Antimicrobial activity against tetracycline-resistant Enterococcus faecalis isolate 159 harboring […] gene by CLSI dilution method

Compound	MIC [1]	MIC [2]	MIC [3]	MIC [4]	MIC [5]	MIC [6]	MIC [7]	MIC [8]	MIC [9]	MIC [10]	MIC [11]	MIC [12]	MIC [13]	MIC [14]
CN(C)[C@@H]1C(O)=C(C(N)=O)C(=O)[C@@]2(O)C(O)=C3C(=O)c4c(cc5c(CN6CCC6)cccc5c4O)C[C@H]3C[C@@H]12	> 32 µg/mL	0.25 µg/mL (≈ 0.469 µM)	2 µg/mL (≈ 3.75 µM)	32 µg/mL (≈ 60 µM)	0.5 µg/mL (≈ 0.937 µM)	4 µg/mL (≈ 7.5 µM)	> 32 µg/mL	16 µg/mL (≈ 30 µM)	8 µg/mL (≈ 15 µM)	> 32 µg/mL	2 µg/mL (≈ 3.75 µM)	1 µg/mL (≈ 1.87 µM)		
CN(C)[C@@H]1C(O)=C(C(N)=O)C(=O)[C@@]2(O)C(O)=C3C(=O)c4c(cc5c(N)cccc5c4O)C[C@H]3C[C@@H]12	> 32 µg/mL	2 µg/mL (≈ 4.17 µM)	4 µg/mL (≈ 8.34 µM)	8 µg/mL (≈ 16.7 µM)	2 µg/mL (≈ 4.17 µM)	4 µg/mL (≈ 8.34 µM)	> 32 µg/mL	> 32 µg/mL	> 32 µg/mL	> 32 µg/mL		2 µg/mL (≈ 4.17 µM)	> 32 µg/mL	
CN(C)[C@@H]1C(O)=C(C(N)=O)C(=O)[C@@]2(O)C(O)=C3C(=O)c4c(cc5cc(N)ccc5c4O)C[C@H]3C[C@@H]12	> 32 µg/mL	2 µg/mL (≈ 4.17 µM)	4 µg/mL (≈ 8.34 µM)	16 µg/mL (≈ 33.4 µM)			> 32 µg/mL	> 32 µg/mL	> 32 µg/mL	> 32 µg/mL	8 µg/mL (≈ 16.7 µM)		> 32 µg/mL	
CN(C)[C@@H]1C(O)=C(C(N)=O)C(=O)[C@@]2(O)C(O)=C3C(=O)c4c(cc5ccc(CN6CCC6)cc5c4O)C[C@H]3C[C@@H]12	32 µg/mL (≈ 60 µM)	0.125 µg/mL (≈ 0.234 µM)	0.5 µg/mL (≈ 0.937 µM)		0.5 µg/mL (≈ 0.937 µM)	2 µg/mL (≈ 3.75 µM)	8 µg/mL (≈ 15 µM)	4 µg/mL (≈ 7.5 µM)	1 µg/mL (≈ 1.87 µM)	8 µg/mL (≈ 15 µM)	0.25 µg/mL (≈ 0.469 µM)	0.5 µg/mL (≈ 0.937 µM)		4 µg/mL (≈ 7.5 µM)
CN(C)CCOc1c2c(c(O)c3cc(CN4CCC4)ccc13)C(=O)C1=C(O)[C@]3(O)C(=O)C(C(N)=O)=C(O)[C@@H](N(C)C)[C@@H]3C[C@@H]1C2	> 32 µg/mL	1 µg/mL (≈ 1.61 µM)	8 µg/mL (≈ 12.9 µM)	> 32 µg/mL	4 µg/mL (≈ 6.44 µM)	8 µg/mL (≈ 12.9 µM)	> 32 µg/mL	32 µg/mL (≈ 51.6 µM)	8 µg/mL (≈ 12.9 µM)	> 32 µg/mL	2 µg/mL (≈ 3.22 µM)	4 µg/mL (≈ 6.44 µM)	16 µg/mL (≈ 25.8 µM)	
CNC(=O)Oc1c2c(c(O)c3cc(CN4CCC4)ccc13)C(=O)C1=C(O)[C@]3(O)C(=O)C(C(N)=O)=C(O)[C@@H](N(C)C)[C@@H]3C[C@@H]1C2	> 32 µg/mL	1 µg/mL (≈ 1.65 µM)	8 µg/mL (≈ 13.2 µM)	> 32 µg/mL			> 32 µg/mL	> 32 µg/mL	32 µg/mL (≈ 52.8 µM)	> 32 µg/mL	4 µg/mL (≈ 6.59 µM)	8 µg/mL (≈ 13.2 µM)	> 32 µg/mL	
CCCNc1c2c(c(O)c3cc(CN4CCC4)ccc13)C(=O)C1=C(O)[C@]3(O)C(=O)C(C(N)=O)=C(O)[C@@H](N(C)C)[C@@H]3C[C@@H]1C2	> 32 µg/mL	0.5 µg/mL (≈ 0.846 µM)	4 µg/mL (≈ 6.77 µM)	16 µg/mL (≈ 27.1 µM)	4 µg/mL (≈ 6.77 µM)		> 32 µg/mL	32 µg/mL (≈ 54.2 µM)	16 µg/mL (≈ 27.1 µM)	> 32 µg/mL	2 µg/mL (≈ 3.39 µM)	4 µg/mL (≈ 6.77 µM)	> 32 µg/mL	16 µg/mL (≈ 27.1 µM)
CCCN(CCC)c1c2c(c(O)c3cc(CN4CCC4)ccc13)C(=O)C1=C(O)[C@]3(O)C(=O)C(C(N)=O)=C(O)[C@@H](N(C)C)[C@@H]3C[C@@H]1C2	> 32 µg/mL	0.125 µg/mL (≈ 0.198 µM)	0.5 µg/mL (≈ 0.79 µM)	8 µg/mL (≈ 12.6 µM)	0.5 µg/mL (≈ 0.79 µM)		> 32 µg/mL	> 32 µg/mL	32 µg/mL (≈ 50.6 µM)	> 32 µg/mL	0.5 µg/mL (≈ 0.79 µM)	0.5 µg/mL (≈ 0.79 µM)	> 32 µg/mL	4 µg/mL (≈ 6.32 µM)
CN(C)[C@@H]1C(O)=C(C(N)=O)C(=O)[C@@]2(O)C(O)=C3C(=O)c4c(cc5ccccc5c4O)C[C@H]3C[C@@H]12	> 32 µg/mL	0.25 µg/mL (≈ 0.538 µM)	0.5 µg/mL (≈ 1.08 µM)	8 µg/mL (≈ 17.2 µM)		1 µg/mL (≈ 2.15 µM)	> 32 µg/mL		> 32 µg/mL		0.25 µg/mL (≈ 0.538 µM)	1 µg/mL (≈ 2.15 µM)		
CN(C)[C@@H]1C(O)=C(C(N)=O)C(=O)[C@@]2(O)C(O)=C3C(=O)c4c(cc5ccc(CN6CCCC6)cc5c4O)C[C@H]3C[C@@H]12	> 32 µg/mL	0.0625 µg/mL (≈ 0.114 µM)	0.25 µg/mL (≈ 0.457 µM)	1 µg/mL (≈ 1.83 µM)	0.25 µg/mL (≈ 0.457 µM)	2 µg/mL (≈ 3.65 µM)			1 µg/mL (≈ 1.83 µM)	4 µg/mL (≈ 7.3 µM)	0.125 µg/mL (≈ 0.228 µM)	0.5 µg/mL (≈ 0.913 µM)	4 µg/mL (≈ 7.3 µM)	2 µg/mL (≈ 3.65 µM)
CN(C)c1ccc(O)c2c1C[C@H]1C[C@H]3[C@H](N(C)C)C(O)=C(C(N)=O)C(=O)[C@@]3(O)C(O)=C1C2=O [MINOCYCLINE]	16 µg/mL (≈ 35 µM)	< 0.0156 µg/mL		0.0625 µg/mL (≈ 0.137 µM)	0.0313 µg/mL (≈ 0.0684 µM)	8 µg/mL (≈ 17.5 µM)	8 µg/mL (≈ 17.5 µM)		0.5 µg/mL (≈ 1.09 µM)	8 µg/mL (≈ 17.5 µM)	2 µg/mL (≈ 4.37 µM)	0.0625 µg/mL (≈ 0.137 µM)	2 µg/mL (≈ 4.37 µM)	16 µg/mL (≈ 35 µM)
